Data set [1] has as its system Escherichia coli. As to the kind of experiment: Activity of Escherichia coli KDPG aldolase. Summed up: (§1)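 Wild-type KDPG aldolase activity toward KDPG (0.2×–5× KM) was read through a coupled L-lactate dehydrogenase system: 20 mM HEPES pH 7.0, 0.42 mM NADH, 105 U LDH. Aldolase was added to start the reaction, NADH loss was followed at 340 nm for 5 min, and Michaelis–Menten fits gave the parameters.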

Data set [2] deals with Escherichia coli. As to the kind of experiment: Ratio of kcat to Km of Escherichia coli KDPG aldolase. Summed up: as §1
For data set [3], the system named is T1, KHG/KDPG aldolase (Escherichia coli (strain K12)), P0A955 [T161V].
T1 sequence (whole entry): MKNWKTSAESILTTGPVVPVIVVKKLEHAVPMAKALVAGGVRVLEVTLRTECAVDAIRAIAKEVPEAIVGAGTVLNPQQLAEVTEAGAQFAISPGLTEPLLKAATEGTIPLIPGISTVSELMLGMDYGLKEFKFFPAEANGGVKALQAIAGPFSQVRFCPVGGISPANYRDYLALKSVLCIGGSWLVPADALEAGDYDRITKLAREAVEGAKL
As to the kind of experiment: Ratio of kcat to Km of Escherichia coli KDPG aldolase T161V mutant. In outline:
(§2)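 KDPG aldolase T161A or T161V mutants were expressed from the pET plasmid in DF71 (eda–) cells, induced with 1 mM IPTG at 25 °C for 16 h, and purified on nickel resin. Assays used 20 mM HEPES pH 7.0, 0.42 mM NADH, KDPG at 0.2×–5× KM and 105 U rabbit-muscle L-lactate dehydrogenase, started with enzyme. A340 was monitored for 5 min, and initial velocities were fitted to Michaelis–Menten.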

Data set [4] deals with T2, KHG/KDPG aldolase (Escherichia coli (strain K12)), P0A955 [T161A].
T2 sequence (whole entry): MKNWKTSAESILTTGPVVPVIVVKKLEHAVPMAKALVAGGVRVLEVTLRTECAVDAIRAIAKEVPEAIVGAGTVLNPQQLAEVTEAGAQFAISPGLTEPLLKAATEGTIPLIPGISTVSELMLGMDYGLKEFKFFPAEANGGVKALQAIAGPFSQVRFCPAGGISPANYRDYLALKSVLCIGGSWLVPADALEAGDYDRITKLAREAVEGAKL
The data set is described as follows: Ratio of kcat to Km of Escherichia coli KDPG aldolase T161A mutant. In outline: as §2

Data set [5] relates to Escherichia coli. As to the kind of experiment: Activity of Escherichia coli KDPGal aldolase. In outline:
(§3)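 The enzyme started a coupled L-lactate dehydrogenase assay in 20 mM HEPES pH 7.0 with 0.42 mM NADH, KDPGal at 0.2×–5× KM and 105 U LDH. The A340 decrease was followed for 5 min. Initial slopes were fitted to Michaelis–Menten.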

Data set [6] relates to Escherichia coli. As to the kind of experiment: Ratio of kcat to Km for Escherichia coli KDPGal aldolase. In outline: as §3
For data set [7], the system named is T3, 2-dehydro-3-deoxy-6-phosphogalactonate aldolase (Escherichia coli (strain K12)), Q6BF16 [V154T].
T3 sequence (whole entry): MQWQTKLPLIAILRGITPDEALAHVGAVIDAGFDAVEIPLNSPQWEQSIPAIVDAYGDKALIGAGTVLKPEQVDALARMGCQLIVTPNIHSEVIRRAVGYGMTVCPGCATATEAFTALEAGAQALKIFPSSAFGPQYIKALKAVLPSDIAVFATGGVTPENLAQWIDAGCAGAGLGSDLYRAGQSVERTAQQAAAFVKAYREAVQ
The data set is described as follows: Ratio of kcat to Km for Escherichia coli KDPGal aldolase V154T mutant. In outline: (§4)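 V154A or V154T KDPGal aldolase was made by Quikchange and expressed in DF71 (eda–) cells, with 1 mM IPTG induction at 25 °C for 16 h. It was nickel-affinity purified. Retro-aldol cleavage of KDPGal (0.2×–5× KM) was coupled to L-lactate dehydrogenase (105 U) in 20 mM HEPES pH 7.0 with 0.42 mM NADH. Aldolase was added last, and A340 loss was read over 5 min. Kinetic constants came from Michaelis–Menten fits of initial rates.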

The subject of data set [8] is T4, 2-dehydro-3-deoxy-6-phosphogalactonate aldolase (Escherichia coli (strain K12)), Q6BF16 [V154A].
T4 sequence (whole entry): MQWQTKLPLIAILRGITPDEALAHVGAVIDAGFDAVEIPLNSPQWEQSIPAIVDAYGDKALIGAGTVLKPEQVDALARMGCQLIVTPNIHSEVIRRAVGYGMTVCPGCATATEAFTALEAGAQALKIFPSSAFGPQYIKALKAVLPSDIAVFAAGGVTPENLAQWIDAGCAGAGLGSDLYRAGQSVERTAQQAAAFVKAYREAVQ
The data set is described as follows: Ratio of kcat to Km for Escherichia coli KDPGal aldolase V154A mutant. Summed up:
as §4

Substrate in data set [9]: O=C(O)C(=O)C[C@H](O)[C@@H](O)COP(=O)(O)O
As to the kind of experiment: (§5) Activity of Escherichia coli KDPGal aldolase V154T mutant. Summed up:
as §4

Substrate in data set [10]: O=C(O)C(=O)C[C@H](O)[C@H](O)COP(=O)(O)O
Described as §5. Summed up:
as §4

Substrate in data set [11]: O=C(O)C(=O)C[C@H](O)[C@@H](O)COP(=O)(O)O
As to the kind of experiment: (§6) Activity of Escherichia coli KDPGal aldolase V154A mutant. Summed up:
as §4

Substrate in data set [12]: O=C(O)C(=O)C[C@H](O)[C@H](O)COP(=O)(O)O
The data set is described as §6. Summed up: as §4

For `O=C(O)C(=O)C[C@H](O)[C@H](O)COP(=O)(O)O`, the results for the Km in the data set on Escherichia coli [1] and with Escherichia coli [5] were 100 µM and 1300 µM, respectively. For the same molecule, the turnover number (kcat) turned out to be 80 s⁻¹ in the data set with Escherichia coli [1] and 1.4 s⁻¹ in the data set with Escherichia coli [5]. The Ratio amounted to 800 mM⁻¹ s⁻¹ with Escherichia coli [2]; 0.07 mM⁻¹ s⁻¹ in [3]; 58 mM⁻¹ s⁻¹ in data set [4]; 1.1 mM⁻¹ s⁻¹ in the data set with Escherichia coli [6]; 0.1 mM⁻¹ s⁻¹ in data set [7]; 0.02 mM⁻¹ s⁻¹ in data set [8].
Consider `O=C(O)C(=O)C[C@H](O)[C@@H](O)COP(=O)(O)O`, for which the values for the Michaelis constant (Km) in the data set on Escherichia coli [1] and in the data set on Escherichia coli [5] were 600 µM and 200 µM, respectively. The kcat with Escherichia coli [1] turned out to be 1.7 s⁻¹; in the data set with Escherichia coli [5], 3.8 s⁻¹. Besides, the Ratio in the data set on Escherichia coli [2] amounted to 2.8 mM⁻¹ s⁻¹; in data set [3], 0.1 mM⁻¹ s⁻¹; in data set [4] it was 5 mM⁻¹ s⁻¹; with Escherichia coli [6] it was 19 mM⁻¹ s⁻¹; in [7] it was 0.7 mM⁻¹ s⁻¹; in data set [8] it was 1.3 mM⁻¹ s⁻¹.

B1: 2-dehydro-3-deoxy-6-phosphogalactonate aldolase (Escherichia coli (strain K12)), Q6BF16 V154T (protein)
chain: MQWQTKLPLIAILRGITPDEALAHVGAVIDAGFDAVEIPLNSPQWEQSIPAIVDAYGDKALIGAGTVLKPEQVDALARMGCQLIVTPNIHSEVIRRAVGYGMTVCPGCATATEAFTALEAGAQALKIFPSSAFGPQYIKALKAVLPSDIAVFATGGVTPENLAQWIDAGCAGAGLGSDLYRAGQSVERTAQQAAAFVKAYREAVQ
Turning to B1, in data set [9], the Michaelis-Menten constant (Km) is 300 µM and the turnover number (kcat) stood at 0.2 s⁻¹. In [10], the Michaelis constant (Km) came out at 90 µM and the kcat came out at 0.01 s⁻¹.

B2: 2-dehydro-3-deoxy-6-phosphogalactonate aldolase (Escherichia coli (strain K12)), Q6BF16 V154A (protein)
chain: MQWQTKLPLIAILRGITPDEALAHVGAVIDAGFDAVEIPLNSPQWEQSIPAIVDAYGDKALIGAGTVLKPEQVDALARMGCQLIVTPNIHSEVIRRAVGYGMTVCPGCATATEAFTALEAGAQALKIFPSSAFGPQYIKALKAVLPSDIAVFAAGGVTPENLAQWIDAGCAGAGLGSDLYRAGQSVERTAQQAAAFVKAYREAVQ
For B2, the figures for the Km in data set [11] and in data set [12] were 400 µM and 300 µM, respectively. Also, the figures for the catalytic constant (kcat) in [11] and in data set [12] were 0.5 s⁻¹ and 0.007 s⁻¹, respectively.

One may read the Km as the concentration of substrate that gives half-maximal velocity. As usually defined, the kcat is the number of substrate molecules converted per active site and unit of time at saturation.

Source of the values: ChEMBL document CHEMBL1142378, “Characterization and crystal structure of Escherichia coli KDPGal aldolase” (Bioorg Med Chem, 2008).
